Test results as given in ChEMBL document CHEMBL3817745, “Structure-Activity Relationship for the 4(3H)-Quinazolinone Antibacterials” (J Med Chem, 2016).

What was measured:
Mus musculus [1] = assay: T>MIC in ICR mouse at 10 mg/kg, po administered as single dose through gavage by UPLC analysis
Mus musculus [2] = assay: Terminal half life in ICR mouse peritonitis model infected with methicillin resistant Staphylococcus aureus ATCC 27660 at 10 mg/kg, iv administered as single dose by UPLC analysis; format: ADME, organism-based; conditions: in vivo
Mus musculus [3] = assay: Volume of distribution in ICR mouse peritonitis model infected with methicillin resistant Staphylococcus aureus ATCC 27660 at 10 mg/kg, iv administered as single dose measured up to 24 hrs by UPLC analysis; format: ADME, organism-based; conditions: in vivo, 24 h
Mus musculus [4] = assay: T>MIC in ICR mouse at 10 mg/kg, iv administered as single dose by UPLC analysis
Mus musculus [5] = assay: AUC (0 to last) in ICR mouse peritonitis model infected with methicillin resistant Staphylococcus aureus ATCC 27660 at 10 mg/kg, po administered as single dose through gavage measured after 30 hrs by UPLC analysis; format: ADME, organism-based; parameters: dose 10 mg/kg, time 0 - last, route oral; conditions: in vivo, 30 h
In short: (§1)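 Female ICR mice, single 10 mg/kg oral gavage in 25% DMSO/55% propylene glycol/20% PBS (2.5 mg/mL); n = 3 per time point; terminal blood 0.5–30 h; plasma protein-precipitated with acetonitrile containing internal standard, quantified by UPLC-UV or MRM against mouse-plasma calibration curve (0–50 μg/mL).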

Mus musculus [6] = assay: AUC (0 to infinity) in ICR mouse peritonitis model infected with methicillin resistant Staphylococcus aureus ATCC 27660 at 10 mg/kg, iv administered as single dose by UPLC analysis; format: ADME, organism-based; parameters: dose 10 mg/kg, time infinity, route intravenous; conditions: in vivo
Mus musculus [7] = assay: Terminal half life in ICR mouse peritonitis model infected with methicillin resistant Staphylococcus aureus ATCC 27660 at 10 mg/kg, po administered as single dose through gavage by UPLC analysis; format: ADME, organism-based; conditions: in vivo
In short: as §1

Mus musculus [8] = assay: AUC (0 to infinity) in ICR mouse peritonitis model infected with methicillin resistant Staphylococcus aureus ATCC 27660 at 10 mg/kg, po administered as single dose through gavage by UPLC analysis; format: ADME, organism-based; parameters: dose 10 mg/kg, route oral, time infinity; conditions: in vivo
In short: as §1

[9] = Solubility of compound in water; format: physicochemical; conditions: buffer
[10] = Drug level in uninfected thighs of ICR mouse neutropenic thigh model of methicillin-resistant Staphylococcus aureus NRS70 infection at 20 mg/kg, sc tid administered every 8 hrs starting from 1 hr post infection and measured 7 hrs post last dose by UPLC analysis; format: ADME, organism-based; conditions: read-out: Drug uptake
In short: (§2)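 Neutropenic thigh model (cyclophosphamide 200 mg/kg ip, NRS70 im), sc doses at 1, 9 and 17 h; at 24 h cardiac blood and uninfected thigh taken (n = 8 per group); thigh homogenate supernatant and plasma acetonitrile-quenched with internal standard, analysed by UPLC with MRM detection.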

Mus musculus [11] = assay: Tmax in ICR mouse peritonitis model infected with methicillin resistant Staphylococcus aureus ATCC 27660 at 10 mg/kg, po administered as single dose through gavage by UPLC analysis; format: ADME, organism-based; conditions: in vivo
In short: as §1

[12] = Plasma concentration in ICR mouse neutropenic thigh model of methicillin-resistant Staphylococcus aureus NRS70 infection at 20 mg/kg, sc tid administered every 8 hrs starting from 1 hr post infection and measured 7 hrs post last dose by UPLC analysis; format: ADME, organism-based
In short: as §2

Mus musculus [13] = assay: Clearance in ICR mouse peritonitis model infected with methicillin resistant Staphylococcus aureus ATCC 27660 at 10 mg/kg, iv administered as single dose measured up to 8 hrs by UPLC analysis relative to hepatic blood flow; format: ADME, organism-based; conditions: in vivo
In short: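 Fast PK: female ICR mice (n = 2 per time point) given single tail-vein iv injection at 5, 10 or 20 mg/kg in 25% DMSO/65% propylene glycol/10% water (2.5, 5 or 10 mg/mL); terminal cardiac blood at 5 min, 40 min, 2, 4, 8 h; plasma analysed by UPLC with internal standard calibration.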

Mus musculus [14] = assay: Cmax in ICR mouse peritonitis model infected with methicillin resistant Staphylococcus aureus ATCC 27660 at 10 mg/kg, po administered as single dose through gavage measured at 0.5 hrs post dose by UPLC analysis; format: ADME, organism-based; parameters: dose 10 mg/kg, route oral; conditions: in vivo
In short: as §1

Mus musculus [15] = assay: Oral bioavailability in ICR mouse peritonitis model infected with methicillin resistant Staphylococcus aureus ATCC 27660 at 10 mg/kg administered as single dose through gavage by UPLC analysis; format: ADME, organism-based; conditions: in vivo
In short: as §1

Q: For `C#Cc1ccc(/C=C/c2nc3ccccc3c(=O)n2-c2cccc(C(=O)[O-])c2)cc1.[Na+]`, which “T>MIC” value (Mus musculus [1]) is on record?
A: 30 h

Q: And the “beta t1/2” value (Mus musculus [2])?
A: 6.5 h

Q: And the Vd (Mus musculus [3])?
A: 3.58 L/kg

Q: What about the “T>MIC” value (Mus musculus [4]) of the same molecule?
A: 24 h

Q: What about the AUClast (Mus musculus [5]) of the same molecule?
A: 552 µg·min/mL

Q: And the AUC (Mus musculus [6])?
A: 1570 µg·min/mL

Q: What about the “beta t1/2” value (Mus musculus [7]) of the same molecule?
A: 6.6 h

Q: And the AUC (Mus musculus [8])?
A: 582 µg·min/mL

Q: And the solubility [9]?
A: 1500 µg/mL

Q: What about the concentration at 7 h [10] of the same molecule?
A: 220 ng/mL

Q: And the Tmax (Mus musculus [11])?
A: 0.5 h

Q: And the concentration at 7 h [12]?
A: 2430 ng/mL

Q: And the CL (Mus musculus [13])?
A: < 10%

Q: And the Cmax (Mus musculus [14])?
A: 2700 ng/mL

Q: And the F (Mus musculus [15])?
A: 37%
